Test results from ChEMBL document CHEMBL3813671, “Unexpected Discovery of Dichloroacetate Derived Adenosine Triphosphate Competitors Targeting Pyruvate Dehydrogenase Kinase To Inhibit Cancer Proliferation” (J Med Chem, 2016).
Activity calls are given as the source filed them. The rule behind the calls is not given here.

Experiments:
[1] = tested on: MCF7; assay: Cytotoxicity against human MCF7 cells assessed as growth inhibition after 72 hrs by MTT assay; format: functional, cell-based; conditions: MCF7, 72 h
[2] = tested on: MCF7; assay: Reversal of hyperpolarized mitochondrial membrane potential in human MCF7 cells assessed as cells with vital and intact mitochondrial membranes at 20 uM after 12 hrs by JC1 staining-based flow cytometric analysis; format: functional
Procedure, shortened: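 MCF-7 cells treated 12 h (5, 10 or 20 µM), then stained with JC-1. Depolarization read as the ratio of green J-monomer to red J-aggregate fluorescence.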

[3] = target: T1, [Pyruvate dehydrogenase (acetyl-transferring)] kinase isozyme 1, mitochondrial (Homo sapiens, UniProt Q15118); conditions: MCF7, 10 mM
[4] = target: T1, [Pyruvate dehydrogenase (acetyl-transferring)] kinase isozyme 1, mitochondrial; conditions: MCF7, 10 mM; remark: listed apart in the source
[5] = Cytotoxicity against human MCF10A cells assessed as growth inhibition at 10 mM after 72 hrs by MTT assay relative to control; format: cell-based, MCF-10A; conditions: read-out: GI
[6] = tested on: MCF7; assay: Induction of apoptosis in human MCF7 assessed as necrotic cells at 10 mM after 10 hrs by FITC-annexin V/propidium iodide staining-based flow cytometric analysis (reference value: 1.86%); format: functional
[7] = Cytotoxicity against human MCF10A cells assessed as growth inhibition at 20 uM after 72 hrs by MTT assay relative to control; format: cell-based, MCF-10A; conditions: read-out: GI
[8] = tested on: A549; assay: Cytotoxicity against human A549 cells assessed as growth inhibition after 72 hrs by MTT assay; format: functional, cell-based; conditions: A549, 72 h
[9] = tested on: MCF7; assay: Induction of apoptosis in human MCF7 assessed as early apoptotic cells at 10 mM after 10 hrs by FITC-annexin V/propidium iodide staining-based flow cytometric analysis (reference value: 2.38%); format: functional
[10] = target: T1, [Pyruvate dehydrogenase (acetyl-transferring)] kinase isozyme 1, mitochondrial; conditions: MCF7, 10 mM; remark: listed apart in the source
[11] = target: T1, [Pyruvate dehydrogenase (acetyl-transferring)] kinase isozyme 1, mitochondrial; conditions: MCF7, 10 mM; remark: listed apart in the source
[12] = tested on: MCF7; assay: Reversal of hyperpolarized mitochondrial membrane potential in human MCF7 cells assessed as cells with vital and intact mitochondrial membranes at 10 mM after 12 hrs by JC1 staining-based flow cytometric analysis; format: functional
Procedure, shortened: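 MCF-7 treated 12 h, then stained with JC-1. Mitochondrial potential read as the ratio of green J-monomer to red J-aggregate fluorescence, where a higher ratio marks depolarization. P < 0.05 computed against the […] DCA-treated group.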

[13] = tested on: MCF7; assay: Induction of apoptosis in human MCF7 assessed as viable cells at 10 mM after 10 hrs by FITC-annexin V/propidium iodide staining-based flow cytometric analysis (reference value: 93.8%); format: functional; conditions: MCF7, 10 h, read-out: Activity
[14] = target: T1, [Pyruvate dehydrogenase (acetyl-transferring)] kinase isozyme 1, mitochondrial; conditions: MCF7, 10 mM; remark: listed apart in the source
[15] = organism: Sus scrofa; assay: Activation of pig heart PDC assessed as production of NADH at 10 mM in presence of ATP
Procedure, shortened: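 Pig PDC with its intrinsic PDKs preincubated 40 min at 37 °C at 80 µg/ml in Mops buffer pH 7.20 with acetyl-CoA, NADH, NaF. Kinase step run 3 min at 37 °C after 2.2-fold dilution into buffer with 55 µM ADP and 100 µM ATP, stopped with ADP/pyruvate. Residual PDC activity read as NADH at 340 nm in Tris pH 7.8 with NAD+, pyruvate, CoA, thiamine pyrophosphate.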

[16] = tested on: MCF7; assay: Induction of apoptosis in human MCF7 assessed as late apoptotic cells at 10 mM after 10 hrs by FITC-annexin V/propidium iodide staining-based flow cytometric analysis (reference value: 1.95%); format: functional
[17] = tested on: A549; assay: Cytotoxicity against human A549 cells assessed as growth inhibition at 40 uM after 72 hrs by IncuCyte Zoom live cells imaging method; format: functional, cell-based
[18] = Cytotoxicity against human MCF10A cells assessed as growth inhibition at 10 uM after 72 hrs by MTT assay relative to control; format: cell-based, MCF-10A; conditions: read-out: GI
[19] = target: T1, [Pyruvate dehydrogenase (acetyl-transferring)] kinase isozyme 1, mitochondrial; assay: Inhibition of PDK1 in human MCF7 cells assessed as decrease in proton production rate at 20 uM after 12 hrs; format: cell-based
Procedure, shortened: (§1)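 MCF-7 cells at 2.7×10⁴ cells/well in XF24 plates, attached, then grown 24 h at 37 °C in 5% CO2. Treated 12 h at 5, 10 or 20 µM, rinsed into glycolysis stress-test medium and held 1 h at 37 °C without CO2. OCR, ECAR and PPR then measured on a Seahorse XFe24 analyser. Significance P < 0.05 versus untreated control.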

[20] = Cytotoxicity against human MCF10A cells assessed as growth inhibition at 40 uM after 72 hrs by MTT assay relative to control; format: cell-based, MCF-10A; conditions: read-out: GI
[21] = target: T1, [Pyruvate dehydrogenase (acetyl-transferring)] kinase isozyme 1, mitochondrial; assay: Inhibition of PDK1 in human MCF7 cells assessed as decrease in lactate production at 20 uM after 12 hrs
[22] = target: T1, [Pyruvate dehydrogenase (acetyl-transferring)] kinase isozyme 1, mitochondrial; assay: Inhibition of recombinant N-terminal 6xHis-SUMO-tagged human PDK1 (29 to 436 residues) expressed in Escherichia coli BL-21 assessed as suppression of PDC phosphorylation at S293 at 50 uM after 30 mins by Western blot method
[23] = tested on: MCF7; assay: Induction of apoptosis in human MCF7 assessed as necrotic cells at 20 uM after 10 hrs by FITC-annexin V/propidium iodide staining-based flow cytometric analysis (reference value: 1.86%); format: functional
[24] = tested on: A549; assay: Cytotoxicity against human A549 cells assessed as growth inhibition at 40 uM after 72 hrs by MTT assay relative to control; format: functional, cell-based
[25] = target: T1, [Pyruvate dehydrogenase (acetyl-transferring)] kinase isozyme 1, mitochondrial; assay: Inhibition of PDK1 in human MCF7 cells assessed as increase in ratio of oxygen consumption rate to extracellular acidification rate at 20 uM after 12 hrs; format: cell-based; procedure, shortened: as §1
[26] = tested on: MCF7; assay: Cytotoxicity against human MCF7 cells assessed as growth inhibition at 40 uM after 72 hrs by MTT assay relative to control; format: functional, cell-based
[27] = target: T1, [Pyruvate dehydrogenase (acetyl-transferring)] kinase isozyme 1, mitochondrial; assay: Inhibition of PDK1 in human MCF7 cells assessed as decrease in extracellular acidification rate at 20 uM after 12 hrs; format: cell-based; procedure, shortened: as §1
[28] = tested on: MCF7; assay: Induction of apoptosis in human MCF7 assessed as early apoptotic cells at 20 uM after 10 hrs by FITC-annexin V/propidium iodide staining-based flow cytometric analysis (reference value: 2.38%); format: functional
[29] = tested on: MCF7; assay: Induction of mitochondrial membrane potential depolarization in human MCF7 cells at 60 uM after 12 hrs by TMRM staining-based assay; format: functional, cell-based
[30] = organism: Sus scrofa; assay: Activation of pig heart PDC assessed as production of NADH at 50 uM in absence of ATP
Procedure, shortened: (§2)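 Pig heart PDC (80 µg/ml, carrying intrinsic PDK activity) preincubated 40 min at 37 °C in Mops pH 7.20 buffer with NaF, acetyl-CoA, NADH and DTT. Kinase step 3 min at 37 °C with 55 µM ADP and 100 µM ATP, or no ATP. Stopped with ADP/pyruvate. Residual PDC activity then read as NADH formation at 340 nm, 37 °C, in Tris pH 7.8 with TPP, NAD+, pyruvate and CoA.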

[31] = target: T1, [Pyruvate dehydrogenase (acetyl-transferring)] kinase isozyme 1, mitochondrial; assay: Inhibition of recombinant N-terminal 6xHis-SUMO-tagged human PDK1 (29 to 436 residues) expressed in Escherichia coli BL-21 assessed as activation of PDC at 50 uM
[32] = tested on: MCF7; assay: Induction of apoptosis in human MCF7 assessed as late apoptotic cells at 20 uM after 10 hrs by FITC-annexin V/propidium iodide staining-based flow cytometric analysis (reference value: 1.95%); format: functional
[33] = organism: Sus scrofa; assay: Activation of pig heart PDC assessed as production of NADH at 50 uM in presence of ATP; procedure, shortened: as §2
[34] = target: T1, [Pyruvate dehydrogenase (acetyl-transferring)] kinase isozyme 1, mitochondrial; assay: Inhibition of PDK1 in human MCF7 cells assessed as increase in oxygen consumption rate at 20 uM after 12 hrs; format: cell-based; procedure, shortened: as §1
[35] = tested on: MCF7; assay: Induction of apoptosis in human MCF7 assessed as viable cells at 20 uM after 10 hrs by FITC-annexin V/propidium iodide staining-based flow cytometric analysis (reference value: 93.8%); format: functional; conditions: MCF7, 10 h, read-out: Activity
[36] = target: T1, [Pyruvate dehydrogenase (acetyl-transferring)] kinase isozyme 1, mitochondrial; assay: Inhibition of recombinant N-terminal 6xHis-SUMO-tagged human PDK1 (29 to 436 residues) expressed in Escherichia coli BL-21 assessed as phosphorylation of RYHGHSMSDP at 50 uM after 30 mins by Kinase-Glo luminescent assay
[37] = tested on: MCF7; assay: Cytotoxicity against human MCF7 cells assessed as growth inhibition at 40 uM after 72 hrs by IncuCyte Zoom live cells imaging method; format: functional, cell-based

SMILES | IC50 [1] [µM] | Activity [2] [%] | IC50 [8] [µM] | inhibition at 72 h, 10 µM [18] [%] | inhibition [19] | inhibition at 72 h, 40 µM [20] [%] | inhibition [21] | inhibition [22] | Activity [23] [%] | growth inhibition (GI) [24] | inhibition [25] | growth inhibition (GI) [26] | inhibition [27] | Activity [28] [%] | Activity [29] | Activity [30] | inhibition [31] | Activity [32] [%] | Activity [33] | inhibition [34] | also measured
O=C([O-])C(Cl)Cl.[Na+] [SODIUM DICHLOROACETATE] | 12400 | 77.7 | 23600 |  |  |  |  |  |  |  |  |  |  |  |  |  |  |  |  |  | inhibition [3]: Active; inhibition [4]: Active; inhibition at 72 h, 10000 µM [5]: 41.1%; Activity [6]: 3.09%; inhibition at 72 h, 20 µM [7]: 3.42%; Activity [9]: 3.64%; inhibition [10]: Active; inhibition [11]: Active; Activity [12]: 69%; viability at 10000 µM [13]: 83.3%; inhibition [14]: Active; Activity [15]: Active; Activity [16]: 9.94%
Cc1nc(Cl)c(NC(=O)C(Cl)Cl)c(Cl)n1 | 22.9 | 68.6 | 26 | 7.57 | Active | 41.6 | Active | Active | 2.7 | Active | Active | Active | Active | 4.43 | Active | Active | Active | 9.87 | inactive | Active | growth inhibition (GI) [17]: Active; viability at 20 µM [35]: 83%; inhibition [36]: Active
O=C(Nc1c(Cl)ncnc1Cl)C(Cl)Cl | 19.3 | 60.1 | 28.4 | 4.91 | Active | 42.4 | Active | Active | 3.91 | Active | Active | Active | Active | 4.84 | Active | Active | Active | 10.6 | inactive | Active | growth inhibition (GI) [37]: Active; viability at 20 µM [35]: 80.7%; inhibition [36]: Active
